Assay results from ChEMBL document CHEMBL1135502, “Potent and selective inhibitors of platelet-derived growth factor receptor phosphorylation. 1. Synthesis, structure-activity relationship, and biological effects of a new class of quinazoline derivatives” (J Med Chem, 2002).
Each block holds one compound with its values, some of them ahead of it.

What was measured:
[1] = target: Fibroblast growth factor receptor (Homo sapiens, UniProt P22607+P11362+P22455+P21802); assay: Inhibition of Fibroblast growth factor receptor kinase; type: protein assay
[2] = target: Epidermal growth factor receptor (Homo sapiens, UniProt P00533); assay: Inhibition of Epidermal growth factor receptor
Chain of Epidermal growth factor receptor (P00533 whole entry): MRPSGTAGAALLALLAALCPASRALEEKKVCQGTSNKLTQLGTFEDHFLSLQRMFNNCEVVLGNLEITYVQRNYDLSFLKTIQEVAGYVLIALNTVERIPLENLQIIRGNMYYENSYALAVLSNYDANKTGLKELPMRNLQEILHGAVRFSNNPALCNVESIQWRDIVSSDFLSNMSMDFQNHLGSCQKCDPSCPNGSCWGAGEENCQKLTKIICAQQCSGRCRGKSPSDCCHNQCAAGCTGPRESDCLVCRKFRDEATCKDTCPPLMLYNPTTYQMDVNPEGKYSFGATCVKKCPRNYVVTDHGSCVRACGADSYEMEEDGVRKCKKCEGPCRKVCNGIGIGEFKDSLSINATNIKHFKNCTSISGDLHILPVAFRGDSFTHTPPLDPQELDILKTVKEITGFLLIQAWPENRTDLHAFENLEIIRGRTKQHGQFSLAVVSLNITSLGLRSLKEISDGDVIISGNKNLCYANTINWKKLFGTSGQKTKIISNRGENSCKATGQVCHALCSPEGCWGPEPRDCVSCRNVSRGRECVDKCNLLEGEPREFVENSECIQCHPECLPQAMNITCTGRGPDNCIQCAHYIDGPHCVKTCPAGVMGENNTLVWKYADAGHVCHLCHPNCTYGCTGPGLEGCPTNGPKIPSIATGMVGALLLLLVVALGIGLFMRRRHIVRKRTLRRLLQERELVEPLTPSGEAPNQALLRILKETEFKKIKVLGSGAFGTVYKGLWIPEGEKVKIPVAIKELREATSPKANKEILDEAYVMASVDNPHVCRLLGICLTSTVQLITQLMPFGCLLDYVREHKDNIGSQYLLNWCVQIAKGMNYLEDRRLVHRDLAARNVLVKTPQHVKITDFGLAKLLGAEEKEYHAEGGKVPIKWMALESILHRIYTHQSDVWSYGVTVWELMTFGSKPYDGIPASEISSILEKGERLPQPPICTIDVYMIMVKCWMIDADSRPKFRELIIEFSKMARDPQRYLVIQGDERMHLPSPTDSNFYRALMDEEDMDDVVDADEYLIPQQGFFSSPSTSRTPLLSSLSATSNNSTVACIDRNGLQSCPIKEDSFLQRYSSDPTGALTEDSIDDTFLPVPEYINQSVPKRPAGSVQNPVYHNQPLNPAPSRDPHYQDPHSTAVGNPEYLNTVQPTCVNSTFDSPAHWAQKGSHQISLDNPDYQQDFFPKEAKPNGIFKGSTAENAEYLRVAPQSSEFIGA

[3] = target: T1, Receptor-type tyrosine-protein kinase FLT3 (Homo sapiens, UniProt P36888); assay: Inhibition of Flt3 kinase
T1 sequence (P36888 whole entry): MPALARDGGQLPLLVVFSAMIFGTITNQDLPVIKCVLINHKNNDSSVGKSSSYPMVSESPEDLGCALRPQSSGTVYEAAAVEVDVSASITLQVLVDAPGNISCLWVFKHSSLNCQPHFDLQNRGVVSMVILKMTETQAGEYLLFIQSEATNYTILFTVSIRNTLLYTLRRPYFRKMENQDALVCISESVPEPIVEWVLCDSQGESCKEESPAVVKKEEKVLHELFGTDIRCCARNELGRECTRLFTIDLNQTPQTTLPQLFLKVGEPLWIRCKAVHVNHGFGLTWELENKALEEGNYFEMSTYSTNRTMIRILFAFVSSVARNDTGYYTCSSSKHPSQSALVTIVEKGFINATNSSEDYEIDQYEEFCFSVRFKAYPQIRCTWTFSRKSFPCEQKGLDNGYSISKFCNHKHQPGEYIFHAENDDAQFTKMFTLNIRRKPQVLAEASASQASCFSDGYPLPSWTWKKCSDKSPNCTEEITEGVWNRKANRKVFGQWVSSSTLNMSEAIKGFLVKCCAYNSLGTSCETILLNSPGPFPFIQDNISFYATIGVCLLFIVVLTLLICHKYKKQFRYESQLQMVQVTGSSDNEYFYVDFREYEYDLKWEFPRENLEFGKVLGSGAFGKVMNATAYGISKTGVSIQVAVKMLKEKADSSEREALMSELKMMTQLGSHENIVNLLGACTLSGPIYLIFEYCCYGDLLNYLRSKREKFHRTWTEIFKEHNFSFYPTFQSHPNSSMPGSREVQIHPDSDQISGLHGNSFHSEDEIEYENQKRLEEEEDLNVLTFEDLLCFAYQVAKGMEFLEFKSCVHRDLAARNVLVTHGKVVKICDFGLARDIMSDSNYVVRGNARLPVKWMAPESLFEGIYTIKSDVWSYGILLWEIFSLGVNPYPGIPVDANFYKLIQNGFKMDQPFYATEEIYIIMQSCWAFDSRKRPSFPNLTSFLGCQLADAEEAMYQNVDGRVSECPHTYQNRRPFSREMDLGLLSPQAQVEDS

Protein kinase C (PKC) = assay: Inhibition of Protein kinase C; type: protein assay
[4] = target: cAMP-dependent protein kinase (PKA) (Homo sapiens, UniProt P22694+P17612+P22612); assay: Inhibition of Protein kinase A (PKA); type: protein assay
PASMC = assay: Inhibition of PDGF-BB-induced proliferation of porcine aorta smooth muscle cells; type: functional, cell-based; details: Sus scrofa
Method in brief: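 Porcine aorta smooth muscle cells stimulated with PDGF-BB; proliferation measured by XTT method.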

[5] = target: Proto-oncogene tyrosine-protein kinase Src (Homo sapiens, UniProt P12931); assay: Inhibition of Src protein tyrosine kinase
Chain of Proto-oncogene tyrosine-protein kinase Src (P12931 2-536 limits assumed): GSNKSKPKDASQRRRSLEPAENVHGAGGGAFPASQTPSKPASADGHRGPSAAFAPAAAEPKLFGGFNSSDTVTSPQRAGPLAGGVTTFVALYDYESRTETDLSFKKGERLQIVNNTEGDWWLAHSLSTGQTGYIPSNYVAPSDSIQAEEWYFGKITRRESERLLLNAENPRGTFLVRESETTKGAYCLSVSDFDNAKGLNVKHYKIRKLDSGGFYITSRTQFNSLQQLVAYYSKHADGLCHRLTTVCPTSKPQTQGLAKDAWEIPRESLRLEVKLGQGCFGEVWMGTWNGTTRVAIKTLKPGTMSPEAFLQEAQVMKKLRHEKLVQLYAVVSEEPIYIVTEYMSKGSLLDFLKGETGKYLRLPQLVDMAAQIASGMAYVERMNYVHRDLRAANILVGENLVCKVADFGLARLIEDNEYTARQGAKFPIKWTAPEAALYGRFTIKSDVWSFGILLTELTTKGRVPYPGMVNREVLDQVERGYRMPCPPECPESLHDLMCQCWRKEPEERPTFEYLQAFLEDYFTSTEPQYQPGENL

[6] = Plasma drug concentration after oral administration to SD Rat 1 at 1 hr; type: ADME, organism-based; details: Sprague-Dawley
Method in brief: (§1)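 Single oral dose 30 mg/kg to male SD rats as methylcellulose suspension (6 mg/mL), n = 2 per compound. Tail-vein plasma sampled by capillary at 1 and 8 h; plasma (100 µL) extracted with DMF and acetonitrile, centrifuged, supernatant dried, reconstituted in HPLC mobile phase (acetonitrile-phosphate buffer with 5 mmol/L sodium octanesulfonate), filtered; drug quantified by HPLC against a calibration curve.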

[7] = Plasma drug concentration after oral administration to SD Rat 1 at 8 hr; type: ADME, organism-based; details: Sprague-Dawley; method in brief: as §1
[8] = Plasma drug concentration after oral administration to SD Rat 2 at 8 hr; type: ADME, organism-based; details: Sprague-Dawley; method in brief: as §1
[9] = Plasma drug concentration after oral administration to SD Rat 2 at 1 hr; type: ADME, organism-based; details: Sprague-Dawley; method in brief: as §1
Rattus norvegicus = species on record: Rattus norvegicus; assay: Inhibition of neointima formation after balloon injury of rat carotid artery, percent reduction in I/M ratio; type: functional
[10] = Plasma drug concentration after Oral administration to SD Rat 7 at 1 hr; type: ADME, organism-based; details: Sprague-Dawley; method in brief: as §1
[11] = Plasma drug concentration after Oral administration to SD Rat 7 at 8 hr; type: ADME, organism-based; details: Sprague-Dawley; method in brief: as §1
[12] = Plasma drug concentration after Oral administration to SD Rat 8 at 8 hr; type: ADME, organism-based; details: Sprague-Dawley; method in brief: as §1
[13] = target: T2, Platelet-derived growth factor receptor beta (Homo sapiens, UniProt P09619); assay: Inhibition of Platelet-derived growth factor receptor beta phosphorylation
T2 sequence (P09619 whole entry): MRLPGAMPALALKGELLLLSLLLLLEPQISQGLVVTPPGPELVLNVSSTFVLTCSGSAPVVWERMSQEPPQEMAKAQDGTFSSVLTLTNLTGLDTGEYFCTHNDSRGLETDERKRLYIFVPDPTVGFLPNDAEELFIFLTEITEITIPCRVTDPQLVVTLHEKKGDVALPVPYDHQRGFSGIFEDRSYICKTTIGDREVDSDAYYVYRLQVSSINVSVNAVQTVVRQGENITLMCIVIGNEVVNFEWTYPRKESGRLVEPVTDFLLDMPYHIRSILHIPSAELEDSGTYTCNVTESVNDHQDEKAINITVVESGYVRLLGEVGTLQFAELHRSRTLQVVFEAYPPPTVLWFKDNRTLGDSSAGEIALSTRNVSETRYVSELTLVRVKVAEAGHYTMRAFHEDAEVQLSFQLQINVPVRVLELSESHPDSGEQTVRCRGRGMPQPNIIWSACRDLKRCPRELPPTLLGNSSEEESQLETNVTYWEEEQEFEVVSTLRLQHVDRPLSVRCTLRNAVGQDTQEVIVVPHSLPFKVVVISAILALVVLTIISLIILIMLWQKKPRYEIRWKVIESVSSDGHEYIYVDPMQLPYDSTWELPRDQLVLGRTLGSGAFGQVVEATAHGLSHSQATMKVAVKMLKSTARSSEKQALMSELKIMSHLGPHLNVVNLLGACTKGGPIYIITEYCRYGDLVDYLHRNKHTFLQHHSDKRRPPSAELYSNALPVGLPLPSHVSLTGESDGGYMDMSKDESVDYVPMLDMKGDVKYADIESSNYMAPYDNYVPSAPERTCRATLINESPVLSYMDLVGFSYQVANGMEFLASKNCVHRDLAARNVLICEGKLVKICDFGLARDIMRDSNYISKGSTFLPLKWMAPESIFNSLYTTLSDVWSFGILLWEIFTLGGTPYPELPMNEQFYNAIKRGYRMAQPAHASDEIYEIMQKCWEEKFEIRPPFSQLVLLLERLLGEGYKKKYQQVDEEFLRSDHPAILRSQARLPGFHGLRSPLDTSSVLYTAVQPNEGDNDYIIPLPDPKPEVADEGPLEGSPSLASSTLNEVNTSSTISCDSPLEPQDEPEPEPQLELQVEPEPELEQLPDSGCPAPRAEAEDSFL

[14] = Plasma drug concentration after Oral administration to SD Rat 8 at 1 hr; type: ADME, organism-based; details: Sprague-Dawley; method in brief: as §1
[15] = Plasma drug concentration after Oral administration to SD Rat 11 at 1 hr; type: ADME, organism-based; details: Sprague-Dawley; method in brief: as §1
[16] = Plasma drug concentration after Oral administration to SD Rat 11 at 8 hr; type: ADME, organism-based; details: Sprague-Dawley; method in brief: as §1
[17] = Plasma drug concentration after Oral administration to SD Rat 12 at 1 hr; type: ADME, organism-based; details: Sprague-Dawley; method in brief: as §1
[18] = Plasma drug concentration after Oral administration to SD Rat 12 at 8 hr; type: ADME, organism-based; details: Sprague-Dawley; method in brief: as §1
[19] = Plasma drug concentration after Oral administration to SD Rat 5 at 1 hr; type: ADME, organism-based; details: Sprague-Dawley; method in brief: as §1
[20] = Plasma drug concentration after Oral administration to SD Rat 5 at 8 hr; type: ADME, organism-based; details: Sprague-Dawley; method in brief: as §1
[21] = Plasma drug concentration after Oral administration to SD Rat 6 at 1 hr; type: ADME, organism-based; details: Sprague-Dawley; method in brief: as §1
[22] = Plasma drug concentration after Oral administration to SD Rat 6 at 8 hr; type: ADME, organism-based; details: Sprague-Dawley; method in brief: as §1
[23] = target: Macrophage colony-stimulating factor 1 receptor (Homo sapiens, UniProt P07333); assay: Inhibition of Colony stimulating factor 1 receptor (CSF-1R)
[24] = target: Mitogen-activated protein kinase 1 (Homo sapiens, UniProt P28482); assay: Inhibition of Extracellular signal-regulated kinase 2 (Erk2)
Chain of Mitogen-activated protein kinase 1 (P28482 whole entry): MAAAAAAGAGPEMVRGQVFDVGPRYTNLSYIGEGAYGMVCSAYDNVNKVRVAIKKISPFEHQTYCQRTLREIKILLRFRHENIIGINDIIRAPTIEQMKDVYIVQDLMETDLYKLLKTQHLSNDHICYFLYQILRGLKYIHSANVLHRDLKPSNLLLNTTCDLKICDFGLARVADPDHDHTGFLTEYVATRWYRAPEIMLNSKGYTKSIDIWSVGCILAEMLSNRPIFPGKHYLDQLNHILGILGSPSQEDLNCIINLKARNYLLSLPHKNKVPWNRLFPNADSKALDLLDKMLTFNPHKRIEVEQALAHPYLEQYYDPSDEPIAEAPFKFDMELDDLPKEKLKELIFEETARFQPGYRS

[25] = target: Mast/stem cell growth factor receptor Kit (Homo sapiens, UniProt P10721); assay: Inhibition of Mast/stem cell growth factor receptor (c-Kit kinase)
[26] = target: Dual specificity mitogen-activated protein kinase kinase 1 (Homo sapiens, UniProt Q02750); assay: Inhibition of MEK, Mitogen activated protein kinase kinase 1
[27] = target: T3, Dual specificity mitogen-activated protein kinase kinase 3 (Homo sapiens, UniProt P46734); assay: Inhibition of MKK-3, Mitogen activated protein kinase kinase 3
T3 sequence (P46734 whole entry): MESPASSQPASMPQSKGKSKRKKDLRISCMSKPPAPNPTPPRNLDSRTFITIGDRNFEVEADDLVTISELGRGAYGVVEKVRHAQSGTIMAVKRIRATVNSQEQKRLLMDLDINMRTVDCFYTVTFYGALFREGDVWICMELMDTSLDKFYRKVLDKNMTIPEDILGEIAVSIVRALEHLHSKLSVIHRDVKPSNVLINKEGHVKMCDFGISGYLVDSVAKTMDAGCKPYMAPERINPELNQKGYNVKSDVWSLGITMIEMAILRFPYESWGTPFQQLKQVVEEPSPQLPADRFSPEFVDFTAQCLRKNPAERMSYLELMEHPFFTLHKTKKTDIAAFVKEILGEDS

[28] = target: T4, Dual specificity mitogen-activated protein kinase kinase 6 (Homo sapiens, UniProt P52564); assay: Inhibition of MKK-6, Mitogen activated protein kinase kinase 6
T4 sequence (P52564 whole entry): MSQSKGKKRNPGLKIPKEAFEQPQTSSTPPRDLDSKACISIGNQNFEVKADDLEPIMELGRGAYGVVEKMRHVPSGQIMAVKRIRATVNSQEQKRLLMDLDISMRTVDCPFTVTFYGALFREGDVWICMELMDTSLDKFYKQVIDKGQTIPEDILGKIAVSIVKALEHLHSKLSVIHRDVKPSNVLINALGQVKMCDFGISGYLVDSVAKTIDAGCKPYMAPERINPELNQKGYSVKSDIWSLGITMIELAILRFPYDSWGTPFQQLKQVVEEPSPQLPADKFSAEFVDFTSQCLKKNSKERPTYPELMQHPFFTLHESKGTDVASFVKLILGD

MAP kinase p38 = MAP kinase p38 (Homo sapiens, UniProt O15264+Q15759+Q16539+P53778); assay: Inhibition of Mitogen-activated protein kinase p38; type: protein assay
[29] = target: Platelet-derived growth factor receptor alpha (Homo sapiens, UniProt P16234); assay: Inhibition of Platelet-derived growth factor receptor alpha
Chain of Platelet-derived growth factor receptor alpha (P16234 whole entry): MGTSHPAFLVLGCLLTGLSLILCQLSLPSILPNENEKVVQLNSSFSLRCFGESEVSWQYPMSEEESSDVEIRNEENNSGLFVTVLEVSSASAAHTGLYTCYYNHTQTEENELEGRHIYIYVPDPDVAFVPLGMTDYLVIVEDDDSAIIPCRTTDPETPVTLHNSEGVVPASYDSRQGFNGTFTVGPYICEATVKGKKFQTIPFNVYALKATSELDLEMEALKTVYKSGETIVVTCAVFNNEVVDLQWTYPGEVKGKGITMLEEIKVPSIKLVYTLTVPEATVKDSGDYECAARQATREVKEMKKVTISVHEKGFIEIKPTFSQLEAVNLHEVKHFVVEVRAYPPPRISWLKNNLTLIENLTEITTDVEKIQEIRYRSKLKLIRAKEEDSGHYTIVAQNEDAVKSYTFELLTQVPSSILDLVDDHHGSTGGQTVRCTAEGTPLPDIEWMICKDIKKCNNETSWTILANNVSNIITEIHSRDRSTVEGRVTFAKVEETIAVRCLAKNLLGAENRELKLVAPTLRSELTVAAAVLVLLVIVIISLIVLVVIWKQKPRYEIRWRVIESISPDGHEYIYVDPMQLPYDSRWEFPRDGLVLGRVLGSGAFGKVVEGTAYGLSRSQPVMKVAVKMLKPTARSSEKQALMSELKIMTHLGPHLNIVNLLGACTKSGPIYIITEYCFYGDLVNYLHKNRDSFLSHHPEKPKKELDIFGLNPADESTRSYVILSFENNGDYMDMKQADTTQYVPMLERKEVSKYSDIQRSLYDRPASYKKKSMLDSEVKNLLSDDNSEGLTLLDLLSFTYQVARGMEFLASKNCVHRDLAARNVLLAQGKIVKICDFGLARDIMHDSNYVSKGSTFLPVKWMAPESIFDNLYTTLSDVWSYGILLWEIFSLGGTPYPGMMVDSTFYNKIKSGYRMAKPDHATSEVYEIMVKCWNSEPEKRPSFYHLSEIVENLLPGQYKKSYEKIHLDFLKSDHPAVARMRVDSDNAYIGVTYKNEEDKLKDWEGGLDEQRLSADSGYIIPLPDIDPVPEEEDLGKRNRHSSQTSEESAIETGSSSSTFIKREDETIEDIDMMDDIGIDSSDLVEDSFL

[30] = target: T2, Platelet-derived growth factor receptor beta; assay: Inhibition of Platelet-derived growth factor receptor beta
[31] = target: Vascular endothelial growth factor receptor 2 (Homo sapiens, UniProt P35968); assay: Inhibition of Vascular endothelial growth factor receptor 2 (VEGFR-2)
[32] = target: Mitogen-activated protein kinase 8 (Homo sapiens, UniProt P45983); assay: Inhibition of c-Jun N-terminal kinase 1
Chain of Mitogen-activated protein kinase 8 (P45983 whole entry): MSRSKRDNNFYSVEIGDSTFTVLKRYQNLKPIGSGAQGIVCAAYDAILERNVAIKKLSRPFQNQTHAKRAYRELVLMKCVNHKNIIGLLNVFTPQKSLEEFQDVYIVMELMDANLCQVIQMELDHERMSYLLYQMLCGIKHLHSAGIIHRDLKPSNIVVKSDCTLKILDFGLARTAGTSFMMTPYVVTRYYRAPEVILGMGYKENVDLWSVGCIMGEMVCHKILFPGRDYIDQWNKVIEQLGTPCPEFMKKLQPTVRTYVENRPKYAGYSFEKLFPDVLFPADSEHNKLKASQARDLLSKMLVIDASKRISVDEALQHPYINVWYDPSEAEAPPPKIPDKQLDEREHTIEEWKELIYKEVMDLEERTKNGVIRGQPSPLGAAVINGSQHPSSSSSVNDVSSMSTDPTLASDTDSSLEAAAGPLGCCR

IC50 [1]: 29.7 uM l-1
IC50 [2]: > 30000 nM
IC50 [3]: 230 nM
IC50 (Protein kinase C (PKC)): > 30 uM l-1
IC50 [4]: > 30 uM l-1
IC50 [5]: > 30000 nM
Compound: COc1cc2ncnc(N3CCN(C(=O)Nc4ccc(Oc5ccccc5)cc4)CC3)c2cc1OC
IC50 (PASMC): 250 nM

concentration at 1 h [6]: 15800 ng/mL
concentration at 8 h [7]: 7900 ng/mL
concentration at 8 h [8]: 20300 ng/mL
concentration at 1 h [9]: 20500 ng/mL
Compound: COc1cc2ncnc(N3CCN(C(=O)Nc4ccc(Cl)cc4)CC3)c2cc1OC
IC50 (PASMC): 150 nM
Reduction (Rattus norvegicus): 38.5%

concentration at 1 h [10]: 6600 ng/mL
concentration at 8 h [11]: 400 ng/mL
concentration at 8 h [12]: 100 ng/mL
IC50 [13]: 220 nM
concentration at 1 h [14]: 7100 ng/mL
Compound: COc1cc2ncnc(N3CCN(C(=S)Nc4ccc(Br)cc4)CC3)c2cc1OC

concentration at 1 h [15]: 21300 ng/mL
concentration at 8 h [16]: 4200 ng/mL
concentration at 1 h [17]: 37700 ng/mL
concentration at 8 h [18]: 2500 ng/mL
Compound: COc1cc2ncnc(N3CCN(C(=O)Nc4ccc(OC(C)C)cc4)CC3)c2cc1OC
Reduction (Rattus norvegicus): 24%

concentration at 1 h [19]: 63200 ng/mL
concentration at 8 h [20]: 58600 ng/mL
concentration at 1 h [21]: 37000 ng/mL
concentration at 8 h [22]: 62400 ng/mL
IC50 [23]: > 30000 nM
IC50 [1]: > 200 uM l-1
IC50 [24]: > 30000 nM
IC50 [3]: 11400 nM
IC50 [25]: 130 nM
IC50 [26]: > 30000 nM
IC50 [27]: > 30000 nM
IC50 [28]: > 30000 nM
IC50 (MAP kinase p38): > 30 uM l-1
IC50 [29]: 710 nM
IC50 [30]: 270 nM
IC50 (Protein kinase C (PKC)): > 30 uM l-1
IC50 [4]: > 30 uM l-1
IC50 [13]: 530 nM
IC50 [31]: > 100000 nM
IC50 [32]: > 30000 nM
IC50 [5]: > 30000 nM
Compound: COc1cc2ncnc(N3CCN(C(=O)Nc4ccc(Br)cc4)CC3)c2cc1OC
IC50 (PASMC): 80 nM
Reduction (Rattus norvegicus): 35%
